We go through 95 compounds from ChEMBL document CHEMBL4513216, “Probing the Open Global Health Chemical Diversity Library for Multistage-Active Starting Points for Next-Generation Antimalarials” (ACS Infect Dis, 2020).

Each structure is given as a SMILES string.

The nature of the series: Toxicity liver stage against HepG2, at 10uM. Type of series: cell-based. To be noted: human, HepG2-A16-CD81EGFP cells; read-out: INHIBITION
More on the design: test concentration 10 uM, cell line HepG2-A16-CD81EGFP. Summed up:
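Uninfected HepG2-A16-CD81EGFP cells, 3 × 10^3 per well, 1536-well, plated on prespotted compound at 10 μM final, parasite-free screening media added to match infected plates; puromycin 10 μM positive, DMSO 0.5% negative; run in parallel with 48 h PbLuc assay at 37 °C, 5% CO2; viability by CellTiter-Glo luminescence, normalized to controls.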
For the compound `O=C(c1cccs1)N1CC(C(=O)N2CCCC2)C2(CCOCC2)C1` (stereo not given), the cytotoxicity at 10 µM is -2.64%.
For `Cc1occc1C(=O)N1CCN2C[C@H](Oc3cccnc3)C[C@H]2C1` the value was -4.15%.
For `Cc1cc(S(=O)(=O)Nc2cccc(-n3cccc3)c2)sc1C(=O)O` the value was -2.23%; for `Cc1ccc(C(=O)N2CCc3ncccc3C2)cc1N1CCNC1=O`, -4.33%.
Under `Cc1nc(C)n(C2CCCN(C(=O)c3ccc4nccn4c3)C2)n1` (stereo not given) stands -12%; under `COCc1ccccc1CNCc1c(C)nn(C)c1N(C)C`, -8.45%.
For the compound `COc1ccc(CN(C(=O)C2CCOCC2)c2ccncc2)cc1`, the cytotoxicity at 10 µM worked out at 8.5%.
Under `CN(CC(C)(CO)CO)C(=O)Nc1cc(Cl)cc(Cl)c1` stands 0.0988%; under `CN(CCC#N)C(=O)C(C)(C)Oc1ccc(C(N)=O)cc1`, 0.676%.
Under `COc1ccc(CN2CCO[C@H]3[C@H](Oc4ccccn4)CC[C@@H]32)cc1` stands 21.5%; under `Cc1cnn(CC2CCCN2Cc2nccn2CC(F)(F)F)c1` (stereo not given), -8.5%; under `CC(=O)Nc1ccc(CNC(C)c2c(C)nn(C)c2C)cc1` (stereo not given), 13%.
On to `CC(=O)N1CC[C@H]2CC(=O)N(C3CC3)CC[C@H]2C1`, for which the cytotoxicity at 10 µM is -0.434%.
For `Cc1ccc(CN2CCCC3(COCCN(Cc4c[nH]nn4)C3)C2)s1` (stereo not given), the cytotoxicity at 10 µM was -1.31%.
Under `CC(C)N1CCOC(c2cc(CCO)[nH]n2)C1` (stereo not given) stands 1.47%; under `O=C(Nc1ccccn1)c1csc(NC2CCCC2)n1`, 9.09%; under `CN(C)C1(CNC(=O)c2c(O)cc(Cl)cc2Cl)CCOCC1`, -9.46%.
Under `CC(O)CN1CCN(C(=O)c2ccc3c(c2)COC3)CC1` (stereo not given) stands -6.44%.
For `Cc1ccc(N2C(=O)N[C@@H]3CCN(C(=O)C4CCCC4)[C@@H]3C2=O)cc1` the value was 0.199%; for `Cc1csc2c(C3CCCN(C(=O)Cn4cncn4)C3)nc(C)n12` (stereo not given), 5.27%; for `Cc1nn(C)c2c(N3CCC(C)CC3)nc(C3CC3)nc12`, 7.59%.
For the compound `O=C(Cc1cccs1)N1CCOC(c2cccc(O)c2)C1` (stereo not given), the cytotoxicity at 10 µM is 0.631%.
For `CC(C#N)NS(=O)(=O)c1ccc2c(c1)N(C)CCC2` (stereo not given) the value was -4.28%; for `CC(C)CNC(=O)Cn1cc(C(N)=O)c(-c2ccccc2)n1`, -6.98%.
In the case of `CNC(=O)c1cn[nH]c1C1CCN(Cc2cn(C)nc2C)C1` (stereo not given), the cytotoxicity at 10 µM was -24.3%.
Under `Cc1cc(CN(C)C(=O)C2CC(=O)N(Cc3cccnc3)C2)on1` (stereo not given) stands 2.95%.
Under `CCc1nc(CN2CCCC(N(C)Cc3cnc(C)s3)C2)no1` (stereo not given) stands 2.89%; under `Cc1cnn(CC2CCCN2CC(=O)Nc2cc(C)on2)c1` (stereo not given), -26.7%; under `CC(=O)N1CCN(Cc2ccc(F)cc2)CC2(CC(=O)N(C)C2)C1` (stereo not given), -2.78%.
For the compound `CC(=O)c1c(O)ccnc1C(F)(F)F`, the cytotoxicity at 10 µM was determined as 2.34%.
Under `Cc1cc(NC(=O)C(c2cccc(F)c2)N2CCOCC2)sn1` (stereo not given) stands -3.98%; under `Cc1nnc(C(C)Nc2ccc(OCCc3ccccc3)nc2)o1` (stereo not given), -4.08%; under `Cc1nn(C)cc1C(=O)NCc1cc(N(C)C)nc2ccccc12`, 2.29%.
For `Cc1occc1C(=O)NCC(=O)N(C)CCCOc1ccc(F)cc1` the value was -41.9%; for `CC(C)C1CCCN1CC(=O)NCc1ccc(OCC(N)=O)cc1` (stereo not given), 7.01%.
`Cn1cc(CNCCc2cccnc2)c(-c2cccnc2)n1`: the cytotoxicity at 10 µM was found to be 9.37%.
Under `CCn1nc(CC(C)C)cc1C(=O)N1CCN([C@H]2CCCC[C@@H]2O)CC1` stands -6.98%.
For `O=C(c1ccco1)N1C[C@H]2CCCN(Cc3cccs3)[C@H]2C1` the value was 5.71%; for `Cc1ccc(-c2nc(CCNCc3ccncc3)co2)cc1`, -4.96%.
Under `COC[C@@]12CCO[C@@H]1CCN(C(=O)C1CCOCC1)C2` stands -106%.
As for `COCc1ncn2c1CN(C(=O)Nc1cccc(OC)c1)CC2`, the cytotoxicity at 10 µM amounted to 12.7%.
As for `Cn1ccc(C(=O)N(CC(F)F)c2cccc(Cl)c2)cc1=O`, the cytotoxicity at 10 µM came to 0.541%.
For `Cc1cccc(C(=O)N2CCn3cnc(COCC4CC4)c3C2)n1` the value was 6.85%; for `NC1(c2nc(-c3cccs3)cc(=O)[nH]2)CCCCC1`, 6.03%; for `COc1cccc(CN2CCC(c3cc(O)nc(C)n3)C2)c1` (stereo not given), -0.542%.
For `Cc1csc(NC(=O)c2cnc(C3CCNCC3)cn2)n1` the value was -12.3%; for `FC(F)(F)c1cccc(C2(CNCc3ccncc3)CCOCC2)c1`, -6.98%.
On to `O=C1CCCN1C(CNS(=O)(=O)C1CC1)Cc1cccc(F)c1` (stereo not given), for which the cytotoxicity at 10 µM was 1.49%.
For `O=C(CN(Cc1ccccc1)CC1CCOCC1)NC(=O)NC1CC1` the value was -6.49%; for `COc1cc(C)nc(N2CCN(C(=O)c3cc(C)no3)CC2)n1`, -30.4%; for `COc1ccc(C(C(=O)O)N(C)CCN2CCCC2)cc1F` (stereo not given), 1.38%.
For `COC(=O)[C@]12CNC[C@H]1CN(Cc1nc(C)c[nH]1)C2` the value was 6.01%; for `OCc1cn(CC2CCN(C3CCSC3)CC2)nn1` (stereo not given), 0.55%; for `Cc1occc1C(=O)N1C[C@@H](OCc2cccnc2)[C@H]2OCCC[C@@H]21`, 3.16%.
Consider `CC(O)CN1CCN(C(=O)c2ccn(-c3ccccc3Cl)n2)CC1` (stereo not given), for which the cytotoxicity at 10 µM is -11.6%.
As to `CCc1nnc(Nc2cccc(C3CCN(C(=O)CN(C)C)CC3)n2)s1`, the cytotoxicity at 10 µM is -39.1%.
In the case of `Cc1cc(C)c2nc(CN3CC[C@@H](O)C3)cc(O)c2c1`, the cytotoxicity at 10 µM is -6.23%.
For the compound `NC(=O)NCC(=O)N1CCCC(OCc2cccnc2)C1` (stereo not given), the cytotoxicity at 10 µM is -1.53%.
With `COc1ccc2c(c1)C1(CCN(Cc3nccs3)CC1)N(C)CC2`, the cytotoxicity at 10 µM is -148%.
Under `Cc1ccc(CN2CCC3(CC2)CN(c2ccccc2)C(=O)CO3)o1` stands -116%; under `CC(C)OCc1ccc(CNC(=O)NC2(CO)CCCC2)cc1`, -48.9%; under `CN1CCN(C(CNC(=O)c2ccc(Cl)cc2F)c2cccs2)CC1` (stereo not given), 84.6%.
For the compound `CCc1cc(N(C)Cc2noc(CC(C)C)n2)ncn1`, the cytotoxicity at 10 µM was determined as 7.18%.
Under `CCOc1cccnc1C(=O)N1CCC(c2ccccc2OC)C1` (stereo not given) stands 7.71%; under `Cn1cc(CCC(=O)N2C[C@@H]3CC[C@H]2CN(Cc2ccccc2)C3)cn1`, -1.97%; under `CN(C)S(=O)(=O)N(C)C(c1cccc(F)c1)c1ccccn1` (stereo not given), 3.22%.
For `O=C(NCCc1cccnc1)c1ccc2nccn2c1` the value was -38.6%; for `CC(C)n1cnnc1CN(C)C(=O)c1cc(COc2ccccc2)[nH]n1`, 4.58%; for `Cc1nn(-c2ccccn2)c(C)c1[C@@H]1C=C[C@@H](NC(=O)CCC(=O)O)C1`, 4.59%.
Under `CC(C)c1cc(NCC2(N3CCOCC3)CCCCC2)ncn1` stands -12.8%.
As to `Cc1cc(F)ccc1-n1cc(O)c(C(=O)NCC[S+](C)[O-])n1` (stereo not given), the cytotoxicity at 10 µM is 9.38%.
For `Cc1cc(Nc2ccc3c(c2)CC(=O)N3)nc(C2CC2)n1`, the cytotoxicity at 10 µM is 0.658%.
Under `CC(NC(=O)N1CCC1)c1ccc(S(N)(=O)=O)cc1` (stereo not given) stands -8.64%; under `Cc1ccc(CN(C)C(=O)c2cc3c(c(S(N)(=O)=O)c2)CCC3)o1`, -52.5%; under `Cc1ccc(C(=O)Nc2ccc(S(=O)(=O)/N=C3\CCCN3C)cc2)s1`, 0.174%.
Turning to `CC(C)n1nnc(CC(=O)NCC2(c3ccccc3F)CCCC2)n1`, the cytotoxicity at 10 µM was -0.325%.
For `O=C(c1cc(CC2(NCc3ccccc3)COC2)no1)N1CCCCC1`, the cytotoxicity at 10 µM turned out to be 1.14%.
For `CC(C)n1c2ccccc2c2c1cc(C(=O)O)n2C(=O)N(C)C` the value was -94.3%; for `c1ccc(CN2CCC(Nc3ncnc4c3CCNCC4)C2)cc1` (stereo not given), 8.03%; for `CC(C)(C)c1nc(CNc2cc3c(cc2Cl)NC(=O)CO3)no1`, -0.438%.
Under `Cc1ccccc1CN(C)C(=O)Cn1nc(-c2ccc(F)cc2)oc1=O` stands -19.3%; under `CCc1cc(=O)n(CC(=O)N2CCCC2)c(-c2ccc(F)cc2)n1`, 8.66%.
Under `Cc1oncc1C(=O)N1CC[C@H]2[C@@H]1CCC(=O)N2c1cccnc1` stands -76.3%.
Consider `Cc1cc(C)n(CC(C)CNC(=O)N(C)Cc2ccco2)n1` (stereo not given), for which the cytotoxicity at 10 µM is 4.47%.
For `COCC(=O)N1CCC(C(=O)N(C)C(C)c2ccon2)CC1` (stereo not given) the value was 1.28%; for `CCn1c(C)cc(C(=O)Nc2ccccc2CN(C)C(C)=O)c1C`, -1.03%.
For `CC(SCCC(=O)NC(N)=O)c1cccc(F)c1` (stereo not given) the value was 5.28%; for `COc1ccc(-c2noc(CN3CCc4cncnc4C3)n2)cc1`, -0.215%.
For `CN(C)CCN1CCOCC2(CCCN(C(=O)c3ccccn3)C2)C1` (stereo not given) the value was 6.67%; for `C=C1c2ccccc2C(=O)N1CCC(=O)N1CCNC(=O)C1`, -4.12%; for `O=C(c1cnn(-c2ccccc2)c1)N1CCN(c2cnccn2)CC1`, 5.37%.
As for `COc1ccc(CCCNCc2c(C)nn(C)c2N(C)C)cc1OC`, the cytotoxicity at 10 µM is -19.2%.
Under `Cc1cc(C(NC(=O)CNS(C)(=O)=O)C(C)C)c(C)s1` (stereo not given) stands 5.2%; under `CCC(CCNC(=O)c1cc(C2CC2)nc2c1cnn2C)n1cccn1` (stereo not given), 2.04%.
Under `CCSc1cncc(N2CCC(C(=O)NC(C)C(C)C)CC2)n1` (stereo not given) stands -1.81%.
